Test results taken from ChEMBL document CHEMBL1139831, “The influence of modifications in imide fragment structure on 5-HT(1A) and 5-HT(7) receptor affinity and in vivo pharmacological properties of some new 1-(m-trifluoromethylphenyl)piperazines” (Bioorg Med Chem, 2007).
pKi: −log10 of the molar value.

Key:
Mus musculus [1] = test: Effect on locomotor activity in Swiss Albino mouse assessed as number of crossings in 30 mins at 1 mg/kg administered 30 mins before the test; format: functional
In short: (§1)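 Male Albino Swiss mice given compound ip (1% Tween 80, 10 ml/kg) 30 min before placement singly in plastic cages in a multichannel photobeam activity monitor; ambulation crossings counted over the first 6 min and over a 30 min session. n = 9-10 per group; ANOVA then Dunnett's test.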

Rattus norvegicus [2] = test: Effect on lower lip retraction in Wistar rat at 0.1 mg/kg; format: functional
In short: (§2)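 Male Wistar rats (290–310 g) dosed ip in 1% Tween 80 (2 ml/kg), caged singly; lower lip retraction scored 15, 30 and 45 min after dosing as 0 (incisors not visible), 0.5 (partly) or 1 (completely visible), totals up to 3 per rat. n = 6 per group; one-way ANOVA followed by Dunnett's test.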

Rattus norvegicus [3] = test: Effect on lower lip retraction in Wistar rat at 0.3 mg/kg; format: functional; in short: as §2
Rattus norvegicus [4] = test: Effect on lower lip retraction in Wistar rat at 1 mg/kg; format: functional; in short: as §2
Rattus norvegicus [5] = test: Effect on 8-OH-DPAT-induced lower lip retraction in Wistar rat at 0.1 mg/kg; format: functional
Mus musculus [6] = test: Anxiolytic activity in Swiss Albino mouse assessed as number of punished crossings for 60 secs at 5 mg/kg administered 30 mins before the test by four-plate test; format: functional
In short: (§3)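 Male Albino Swiss mice dosed ip (1% aqueous Tween 80, 10 ml/kg) 30 min beforehand. Opaque box floored with four metal plates; 15 s free exploration, then each plate-to-plate crossing triggers a 0.5 s, 120 V floor shock, with no new shock for 3 s if running continues. Punished crossings counted over 60 s; n = 9-10, ANOVA plus Dunnett's test.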

Mus musculus [7] = test: Anxiolytic activity in Swiss Albino mouse assessed as number of punished crossings for 60 secs at 0.3 mg/kg administered 30 mins before the test by four-plate test; format: functional; in short: as §3
Mus musculus [8] = test: Anxiolytic activity in Swiss Albino mouse assessed as number of punished crossings for 60 secs at 1 mg/kg administered 30 mins before the test by four-plate test; format: functional; in short: as §3
[9] = molecular target: T1, 5-hydroxytryptamine receptor 1A (Rattus norvegicus, UniProt P19327); test: Displacement of [3H]8-OH-DPAT from 5HT1A in rat hippocampal membranes; format: cell membranes, Hippocampus, Membrane
T1 sequence (P19327 whole entry): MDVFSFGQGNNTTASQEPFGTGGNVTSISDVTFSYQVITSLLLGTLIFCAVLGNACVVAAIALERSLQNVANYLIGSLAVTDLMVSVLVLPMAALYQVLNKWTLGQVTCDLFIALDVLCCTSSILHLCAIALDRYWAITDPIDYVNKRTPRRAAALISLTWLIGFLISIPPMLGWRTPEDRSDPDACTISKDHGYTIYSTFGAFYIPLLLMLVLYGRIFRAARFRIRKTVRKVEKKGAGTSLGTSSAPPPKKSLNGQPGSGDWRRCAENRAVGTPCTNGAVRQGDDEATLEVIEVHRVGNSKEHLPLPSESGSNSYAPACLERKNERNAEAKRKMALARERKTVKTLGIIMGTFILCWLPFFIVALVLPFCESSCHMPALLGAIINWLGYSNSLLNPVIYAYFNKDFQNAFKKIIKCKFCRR
In short: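 Rat hippocampal membranes, [3H]-8-OH-DPAT as radioligand, 5-HT defining nonspecific binding. 7–9 drug concentrations run in triplicate, at least three separate experiments. Filtration through GF/B filters with three ice-cold buffer washes, scintillation counting. Ki from non-linear regression of binding isotherms via Cheng-Prusoff equation.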

D(2) dopamine receptor = D(2) dopamine receptor (Rattus norvegicus, UniProt P61169); test: Displacement of [3H]spiperone from dopamine D2 receptor in rat striatal membranes; format: cell membranes, Membrane
Chain of D(2) dopamine receptor (P61169 whole entry): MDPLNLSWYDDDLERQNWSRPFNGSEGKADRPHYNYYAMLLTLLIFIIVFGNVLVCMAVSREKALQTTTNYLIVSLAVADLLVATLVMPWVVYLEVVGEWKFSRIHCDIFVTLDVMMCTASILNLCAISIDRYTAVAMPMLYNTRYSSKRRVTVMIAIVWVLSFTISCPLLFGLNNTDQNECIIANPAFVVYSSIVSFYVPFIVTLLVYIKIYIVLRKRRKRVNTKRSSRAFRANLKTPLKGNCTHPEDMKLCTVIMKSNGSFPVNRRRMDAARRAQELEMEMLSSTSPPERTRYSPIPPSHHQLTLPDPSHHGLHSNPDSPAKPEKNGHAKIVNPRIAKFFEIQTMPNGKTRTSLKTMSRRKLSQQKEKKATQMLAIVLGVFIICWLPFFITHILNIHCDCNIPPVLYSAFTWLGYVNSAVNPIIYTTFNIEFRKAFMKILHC
In short: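 Competition binding on rat striatal membranes using [3H]-spiperone, butaclamol for nonspecific binding; filtration through GF/B filters and scintillation counting. Run at two compound concentrations, each in triplicate, and affinity expressed as estimated Ki.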

[10] = Displacement of [3H]prazosin from adrenergic alpha1 receptor in rat cortical membranes; format: cell membranes, Membrane
In short: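 Rat cortical membranes with [3H]-prazosin; phentolamine defines nonspecific binding. 7–9 drug concentrations in triplicate, at least three separate experiments; stopped by GF/B filtration with three ice-cold buffer washes, bound radioactivity by liquid scintillation counting; Ki from non-linear regression and Cheng-Prusoff equation.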

[11] = molecular target: 5-hydroxytryptamine receptor 7 (Homo sapiens, UniProt P34969); test: Displacement of [3H]5-CT from human 5HT7 expressed in HEK293 cells; format: cell-based
Chain of 5-hydroxytryptamine receptor 7 (P34969 whole entry): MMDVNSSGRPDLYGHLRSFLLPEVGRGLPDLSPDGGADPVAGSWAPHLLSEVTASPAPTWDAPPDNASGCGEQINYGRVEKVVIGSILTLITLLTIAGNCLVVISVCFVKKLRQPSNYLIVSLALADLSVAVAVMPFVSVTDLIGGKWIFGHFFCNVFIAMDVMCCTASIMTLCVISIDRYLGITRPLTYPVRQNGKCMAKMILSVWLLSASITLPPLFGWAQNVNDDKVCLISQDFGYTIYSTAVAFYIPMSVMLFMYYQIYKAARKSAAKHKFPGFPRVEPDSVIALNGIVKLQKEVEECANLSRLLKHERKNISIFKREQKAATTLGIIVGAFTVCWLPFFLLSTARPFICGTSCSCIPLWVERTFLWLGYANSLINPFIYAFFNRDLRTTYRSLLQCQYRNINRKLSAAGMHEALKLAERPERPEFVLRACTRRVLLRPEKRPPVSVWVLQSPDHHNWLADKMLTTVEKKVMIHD
In short: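 HEK293 cells stably transfected with human 5-HT7(b) cDNA; membranes (10 µg protein) incubated 1 h at 37 °C in 50 mM Tris-HCl pH 7.4 with 4 mM MgCl2, 0.1 mM pargyline, 0.1% ascorbic acid, 0.5 nM [3H]-5-CT and 7–9 test concentrations in triplicate; 10 µM 5-HT defines nonspecific binding. GF/B filtration, scintillation counting; Ki via Cheng-Prusoff from ≥3 experiments.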

Mus musculus [12] = test: Antidepressant activity in Swiss Albino mouse assessed as immobility time during final 4 mins of 6 mins session at 0.1 mg/kg administered 30 mins before the test by forced-swimming test; format: functional
In short: (§4)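 Male Albino Swiss mice (24–28 g), compound given ip in 1% aqueous Tween 80 (10 ml/kg), 30 min before test. Mouse placed singly in glass cylinder (25 cm high, 10 cm diameter) holding 6 cm water at 23–25 °C for 6 min; immobility (floating, only small head-keeping movements) timed over last 4 min. n = 9-10 per group; one-way ANOVA then Dunnett's test.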

Mus musculus [13] = test: Antidepressant activity in Swiss Albino mouse assessed as immobility time during final 4 mins of 6 mins session at 0.3 mg/kg administered 30 mins before the test by forced-swimming test; format: functional; in short: as §4
Mus musculus [14] = test: Antidepressant activity in Swiss Albino mouse assessed as immobility time during final 4 mins of 6 mins session at 1 mg/kg administered 30 mins before the test by forced-swimming test; format: functional; in short: as §4
Mus musculus [15] = test: Effect on locomotor activity in Swiss Albino mouse assessed as number of crossings in 6 mins at 0.3 mg/kg administered 30 mins before the test; format: functional; in short: as §1
Mus musculus [16] = test: Effect on locomotor activity in Swiss Albino mouse assessed as number of crossings in 30 mins at 0.3 mg/kg administered 30 mins before the test; format: functional; in short: as §1
Mus musculus [17] = test: Effect on locomotor activity in Swiss Albino mouse assessed as number of crossings in 6 mins at 1 mg/kg administered 30 mins before the test; format: functional; in short: as §1
Mus musculus [18] = species: Mus musculus; details: Swiss Albino, 5 mg/kg
Mus musculus [19] = species: Mus musculus; details: Swiss Albino, 2.5 mg/kg
Mus musculus [20] = species: Mus musculus; details: Swiss Albino, 5 mg/kg; remark: listed apart in the source
Mus musculus [21] = species: Mus musculus; details: Swiss Albino, 2.5 mg/kg; remark: listed apart in the source
Mus musculus [22] = species: Mus musculus; details: Swiss Albino, 5 mg/kg; remark: listed apart in the source
Mus musculus [23] = species: Mus musculus; details: Swiss Albino, 5 mg/kg; remark: listed apart in the source
Mus musculus [24] = species: Mus musculus; details: Swiss Albino, 5 mg/kg; remark: listed apart in the source
Mus musculus [25] = species: Mus musculus; details: Swiss Albino, 2.5 mg/kg; remark: listed apart in the source
Mus musculus [26] = species: Mus musculus; details: Swiss Albino, 5 mg/kg; remark: listed apart in the source
Mus musculus [27] = species: Mus musculus; details: Swiss Albino, 2.5 mg/kg; remark: listed apart in the source
Rattus norvegicus [28] = test: Effect on lower lip retraction in Wistar rat at 2.5 mg/kg; format: functional; in short: as §2
Rattus norvegicus [29] = test: Effect on lower lip retraction in Wistar rat at 5 mg/kg; format: functional; in short: as §2
Rattus norvegicus [30] = test: Effect on lower lip retraction in Wistar rat at 10 mg/kg; format: functional; in short: as §2
Rattus norvegicus [31] = test: Effect on 8-OH-DPAT-induced lower lip retraction in Wistar rat at 2.5 mg/kg; format: functional
Mus musculus [32] = test: Anxiolytic activity in Swiss Albino mouse assessed as number of punished crossings for 60 secs at 2.5 mg/kg administered 30 mins before the test by four-plate test; format: functional
In short: (§5)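 Male Albino Swiss mice (24–28 g), compound suspended in 1% aqueous Tween 80, given ip (10 ml/kg). Mouse placed in box with four metal floor plates, 15 s exploration, then floor electrified (120 V, 0.5 s) at each plate-to-plate crossing, no new shock for 3 s. Punished crossings counted over 60 s. n = 9-10/group; one-way ANOVA then Dunnett's test.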

Mus musculus [33] = test: Anxiolytic activity in Swiss Albino mouse assessed as number of punished crossings for 60 secs at 10 mg/kg administered 30 mins before the test by four-plate test; format: functional; in short: as §5
Mus musculus [34] = test: Antidepressant activity in Swiss Albino mouse assessed as immobility time during final 4 mins of 6 mins session at 5 mg/kg administered 30 mins before the test by forced-swimming test; format: functional; in short: as §4
Mus musculus [35] = test: Antidepressant activity in Swiss Albino mouse assessed as immobility time during final 4 mins of 6 mins session at 10 mg/kg administered 30 mins before the test by forced-swimming test; format: functional; in short: as §4
Mus musculus [36] = test: Effect on locomotor activity in Swiss Albino mouse assessed as number of crossings in 6 mins at 5 mg/kg administered 30 mins before the test; format: functional
In short: (§6)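 Male Albino Swiss mice (24–28 g) given compound ip (suspension in 1% aqueous Tween 80, 10 ml/kg). Animals housed singly in plastic cages in a multichannel photobeam activity monitor. Ambulation crossings counted over first 6 min and over 30-min session. n = 9-10/group; one-way ANOVA then Dunnett's test.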

Mus musculus [37] = test: Effect on locomotor activity in Swiss Albino mouse assessed as number of crossings in 30 mins at 5 mg/kg administered 30 mins before the test; format: functional; in short: as §1
Mus musculus [38] = test: Effect on locomotor activity in Swiss Albino mouse assessed as number of crossings in 6 mins at 10 mg/kg administered 30 mins before the test; format: functional; in short: as §6
Mus musculus [39] = test: Effect on locomotor activity in Swiss Albino mouse assessed as number of crossings in 30 mins at 10 mg/kg administered 30 mins before the test; format: functional; in short: as §1
Mus musculus [40] = species: Mus musculus; details: Swiss Albino, 10 mg/kg
Mus musculus [41] = species: Mus musculus; details: Swiss Albino, 10 mg/kg; remark: listed apart in the source
Mus musculus [42] = species: Mus musculus; details: Swiss Albino, 10 mg/kg; remark: listed apart in the source
Mus musculus [43] = species: Mus musculus; details: Swiss Albino, 10 mg/kg; remark: listed apart in the source
Mus musculus [44] = species: Mus musculus; details: Swiss Albino, 10 mg/kg; remark: listed apart in the source
Mus musculus [45] = species: Mus musculus; details: Swiss Albino, 10 mg/kg; remark: listed apart in the source

O=C1CCCC(=O)N1C1CCC(N2CCN(c3cccc(C(F)(F)F)c3)CC2)CC1 (trans isomer)
Activity (Mus musculus [1]): 374.3 | Activity (Rattus norvegicus [2]): 1.3 | Activity (Rattus norvegicus [3]): 2.4 | Activity (Rattus norvegicus [4]): 3 | Activity (Rattus norvegicus [5]): 2.6 | Activity (Mus musculus [6]): 4.2 | Activity (Mus musculus [7]): 3.9 | Activity (Mus musculus [8]): 3.9 | pKi [9]: 8.59 | pKi (D(2) dopamine receptor): < 5.30 | pKi [10]: 7.07 | pKi [11]: 5.92 | Activity (Mus musculus [12]): 128.3 s | Activity (Mus musculus [13]): 70.1 s | Activity (Mus musculus [14]): 77.7 s | Activity (Mus musculus [15]): 208.2 | Activity (Mus musculus [16]): 537.7 | Activity (Mus musculus [17]): 121.6 | deltaT (Mus musculus [18]): -1.5 °C | deltaT (Mus musculus [19]): -0.5 °C | deltaT (Mus musculus [20]): -1.3 °C | deltaT (Mus musculus [21]): -0.3 °C | deltaT (Mus musculus [22]): -1.2 °C | deltaT (Mus musculus [23]): -1.2 °C | deltaT (Mus musculus [24]): -1.6 °C | deltaT (Mus musculus [25]): -0.7 °C | deltaT (Mus musculus [26]): -1.5 °C | deltaT (Mus musculus [27]): -0.5 °C

O=C1CCCC(=O)N1CCCCN1CCN(c2cccc(C(F)(F)F)c2)CC1
Activity (Rattus norvegicus [28]): 1.6 | Activity (Rattus norvegicus [29]): 2.6 | Activity (Rattus norvegicus [30]): 2.8 | Activity (Rattus norvegicus [31]): 2.2 | Activity (Mus musculus [32]): 4.3 | Activity (Mus musculus [6]): 5.8 | Activity (Mus musculus [33]): 5.2 | Activity (Mus musculus [34]): 183.9 s | pKi [9]: 8.52 | pKi (D(2) dopamine receptor): < 5.30 | pKi [10]: 7.00 | pKi [11]: 7.68 | Activity (Mus musculus [35]): 196.7 s | Activity (Mus musculus [36]): 217.1 | Activity (Mus musculus [37]): 526.2 | Activity (Mus musculus [38]): 16.3 | Activity (Mus musculus [39]): 179.3 | deltaT (Mus musculus [18]): -0.4 °C | deltaT (Mus musculus [40]): -1 °C | deltaT (Mus musculus [20]): -0.1 °C | deltaT (Mus musculus [41]): -0.9 °C | deltaT (Mus musculus [42]): -1 °C | deltaT (Mus musculus [43]): -0.8 °C | deltaT (Mus musculus [24]): -0.5 °C | deltaT (Mus musculus [44]): -1.3 °C | deltaT (Mus musculus [26]): -0.4 °C | deltaT (Mus musculus [45]): -1.1 °C
